Screening results (PubChem)
thrombin 1536 – inhibitors of human thrombin; alpha-thrombin, Boc-VPR-AMC fluorogenic substrate cleavage; actives 0.26% (n = 220,000); inhibition, % at 5 µM;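 active = inhibition at or above 40%; inactive = inhibition below 40%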;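 also: 0% = enzyme with no compound and 100% = wells without enzyme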
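Test system: human alpha-thrombin; medium: pH 7.5 Tris-saline with Tween 20; times: reaction at room temperature; signal: AMC fluorescence at 355 nm excitation and 460 nm emission; also added: Boc-VPR-AMC substrate, 15 µM final; dosing: one concentration per compound, 5 µM, with 0.2% DMSO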
KLK5 inh – kallikrein 5 (human) inhibition; actives 0.59% (n = 210,000); Q9Y337; inhibition, % at 5 µM; AID 873; recombinant hK5, fluorogenic AMC substrate cleavage;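 active = inhibition of 40% or more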;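 also: 0% = enzyme controls without compound and 100% = no-enzyme blanks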
Furin inhibitor – human furin inhibition. P09958. purified furin, fluorogenic substrate cleavage. inhibition, % at 20 µM or 30 µM. actives 0.061% (n = 220,000). AID 463115; in the data active = inhibition above about 25%
FXIa inh – blocks human coagulation factor XIa protease activity. AID 798. inhibition, % at 5 µM. actives 0.14% (n = 220,000). purified FXIa, Boc-Glu-Ala-Arg-AMC fluorogenic substrate;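 active = inhibition of at least 40%; inactive = inhibition below 40%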;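 also: fluorescence of freed AMC excited at 355 nm; 0% = enzyme without compound and 100% = no enzyme blank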
Target sequence (P03951 19-387 limits assumed): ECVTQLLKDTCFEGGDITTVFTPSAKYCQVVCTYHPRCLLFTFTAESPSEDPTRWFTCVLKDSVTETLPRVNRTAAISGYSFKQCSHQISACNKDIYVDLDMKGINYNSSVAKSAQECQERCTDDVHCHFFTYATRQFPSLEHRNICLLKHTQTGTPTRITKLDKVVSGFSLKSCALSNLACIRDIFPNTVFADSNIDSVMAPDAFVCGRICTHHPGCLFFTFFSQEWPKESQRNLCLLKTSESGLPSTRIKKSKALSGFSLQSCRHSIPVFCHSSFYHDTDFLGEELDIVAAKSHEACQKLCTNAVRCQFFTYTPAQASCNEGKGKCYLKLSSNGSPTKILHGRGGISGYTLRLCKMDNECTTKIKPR
Target sequence (P03951 388-625 limits assumed): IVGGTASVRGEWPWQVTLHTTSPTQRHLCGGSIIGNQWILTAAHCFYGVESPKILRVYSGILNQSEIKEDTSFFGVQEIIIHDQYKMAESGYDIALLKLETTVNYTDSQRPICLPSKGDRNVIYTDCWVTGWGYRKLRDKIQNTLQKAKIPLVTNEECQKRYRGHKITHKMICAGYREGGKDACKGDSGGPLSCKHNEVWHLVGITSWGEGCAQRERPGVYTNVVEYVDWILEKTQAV
FXIIa inh 1536 – factor XIIa (human) inhibition; purified FXIIa, Boc-QGR-AMC fluorogenic substrate, 2 h; inhibition, % at 5 µM; P00748; actives 0.3% (n = 220,000); AID 800; in the data active = inhibition above about 40%;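 also: 0% = enzyme with no compound and 100% = blank without enzyme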
HSV replic up – increases HSV replication in cells; maximum fold increase; HSV replication augmentation in cells, fold increase; actives 0.005% (n = 220,000); in the data active = maximum fold increase above about 1.5; inconclusive = no clear call, values can overlap the other calls; tested in PC3 cells
* hit, by the source's call; i = inactive; ? = inconclusive; nt = not tested or not shown. In the library only some 1% were active in any assay of this set; here they are far more common.

SMILES	thrombin 1536	KLK5 inh	Furin inhibitor	FXIa inh	FXIIa inh 1536	HSV replic up
COc1cc(NC(=O)c2n[nH]c(=O)c3ccccc23)cc(OC)c1	1.1	4.3	-31.5	1.1	9.0	i
COc1ccc(C(=O)NC(=S)Nc2cccc(Cl)c2N2CCOCC2)cc1[N+](=O)[O-]	2.3	42.4*	-8.9	8.1	15.0	i
CC1(C)CC(=O)C(C=Nc2cccnc2)=C(O)C1	1.1	0.8	40.9*	-3.9	0.5	i
COc1ccc(-n2c3c(cc(C(=O)N4CCC(C)CC4)c2=O)C(=O)CC(C)(C)C3)cc1	-6.2	-0.9	-20.1	1.4	8.6	i
Cc1cc(=O)oc2cc(NC(=O)C3CCCC3)ccc12	-5.1	-23.4	-63.9	-6.2	-6.5	i
O=C(NCCc1ccc2c(c1)OCCO2)c1ccc([N+](=O)[O-])cc1Cl	3.8	40.5*	-1.7	10.7	9.6	nt
CC(=O)c1ccc(N2CCN(C(=O)c3cc(-c4ccc5c(c4)OCO5)nc4ccccc34)CC2)cc1	-0.2	81.5*	10.0	-5.9	-6.8	i
CN(C)Cc1nnnn1-c1cccc(-n2nnnc2CN(C)C)c1	0.1	-0.9	-11.1	2.5	7.1	i
CSc1nc(-c2ccccc2)nc(N2CCOCC2)c1C(C)=O	49.6*	19.0	-5.7	29.1	35.0	i
COc1ccc2c(c1)C(C)(CCN)C(=O)N2C (centres undefined)	nt	nt	nt	nt	nt	i
NC(=O)NC(CC(=O)NCCc1ccc(S(N)(=O)=O)cc1)c1ccccc1Cl (centres undefined)	2.5	-3.4	-11.7	-1.1	2.8	i
Cc1ccc(C)c(NC(=S)NCCc2c[nH]c3ccccc23)c1	9.8	42.1*	-3.0	-7.7	15.1	i
Cc1ccc(S(=O)(=O)CC(c2ccccc2)N2CCCCC2)cc1 (centres undefined)	-1.5	3.3	-33.5	5.0	nt	i
CCCCc1[nH]c(=O)c(C#N)c2c1CCCC2	3.1	-6.0	-2.8	34.1	49.4*	i
COC(=O)c1ccc(Cl)c(NC(=O)CSc2ncn[nH]2)c1	-10.1	-23.5	-23.4	-9.8	-5.9	i
COc1ccc(N(C(=O)c2ccco2)S(=O)(=O)c2ccccc2)cc1	57.8*	-4.0	1.9	10.4	16.3	i
Cc1nc(NCCc2ccc(F)cc2)c(C#N)c(C)c1[N+](=O)[O-]	-13.0	-8.0	-16.3	-1.8	4.4	i
COC(=O)c1cccc(NC(=O)CSc2ncn[nH]2)c1	1.9	-2.2	-23.7	44.3*	54.3*	i
COc1ccc2c(c1)C(c1ccc(N3CCOCC3)cc1)=NNC(c1cccnc1)=N2	28.2	93.8*	-4.9	7.2	13.1	i
CCOc1ccc(NC(=S)N2CCN(c3ccc(N4CCOCC4)nn3)CC2)cc1	10.3	18.1	-2.4	8.8	21.2	i
CCc1nc2oc3cc(OC)ccc3c(=O)c2c(=O)n1Cc1ccccc1	25.2	47.6*	-18.5	7.0	26.8	i
Cc1ccccc1NC(=S)NCCc1c[nH]c2ccccc12	1.1	-14.0	2.8	3.2	12.1	i
N#CC1=C(N)C(C#N)(C#N)[C@H](c2ccoc2)[C@H]2CN(Cc3ccccc3)CC=C12	19.6	112.0*	-11.2	7.2	28.8	?
Cc1cccc(N2CCN(Cc3cn(C)nc3-c3ccccc3F)CC2)n1	-14.1	-1.9	-19.2	-5.0	2.0	i
CC(=O)NC1C(Oc2ccc3c(C)cc(=O)oc3c2)OC(COC(C)=O)C(OC(C)=O)C1OC(C)=O (centres undefined)	-1.3	-1.6	-13.6	-2.2	3.6	i
SMILES	thrombin 1536	KLK5 inh	Furin inhibitor	FXIa inh	FXIIa inh 1536	HSV replic up
CCC(C)(C)NC(=O)/C=C/c1ccc(OC)c(S(=O)(=O)N2CCOCC2)c1	17.7	42.5*	0.3	12.4	24.5	i
COC(=O)c1sccc1NC(=O)c1ccc(Cl)s1	-10.2	-11.3	-14.8	3.5	-9.9	i
O=C(Nc1ccc([N+](=O)[O-])cc1)c1cc2ccccc2nc1Cl	-2.4	3.5	-20.5	0.9	2.8	i
Cc1noc(C)c1COc1ccc(C(=O)OCC(=O)NC23CC4CC(CC(C4)C2)C3)cc1	0.6	5.0	-13.6	5.5	14.3	i
Clc1cccc(-c2nc(NCCCN3CCOCC3)c3ccccc3n2)c1	-7.4	nt	-18.9	-0.1	7.2	i
O=C(COC(=O)c1ncc(Cl)c(Cl)c1Cl)Nc1ccccc1OC(F)F	-5.3	-3.0	-6.0	-4.2	1.4	i
C/C=C(\C)C(=O)OC1c2c(ccc3ccc(=O)oc23)OC(C)(C)C1OC(C)=O (centres undefined)	-5.3	-3.4	-9.7	45.4*	38.7	i
Cc1sc(NC(=O)/C=C/c2ccco2)c(C(=O)O)c1C	2.3	5.5	3.8	5.0	12.3	i
Clc1ccc(Oc2ncnc3oc(-c4ccccc4)cc23)cc1	2.5	-4.4	-14.2	18.0	33.3	i
COc1cc(/C=C/[N+](=O)[O-])ccc1OCc1cccc(C(=O)O)c1	26.0	43.3*	-9.3	21.4	17.3	i
O=C(Nc1ccc(N2CCOCC2)cc1N1CCOCC1)c1ccc([N+](=O)[O-])cc1	1.7	-21.8	-8.6	12.7	13.1	nt
Cc1cc(C(=O)OCC(=O)N2CC(=O)Nc3ccccc32)c(C)n1-c1ccccc1	8.9	60.1*	-11.5	4.8	10.1	i
CC1(C)CC(=O)C(C=Nc2ccncc2)=C(O)C1	nt	nt	-8.3	nt	nt	i
O=C(NCC(c1cccnc1)N1CCN(c2ccc(F)cc2)CC1)OCc1ccccc1 (centres undefined)	21.2	46.4*	-0.9	9.6	14.1	i
COC(=O)c1cc(=O)n2c(sc3ccccc32)c1C#N	-8.1	-8.0	-9.7	-7.5	-7.6	i
CC(C)C(=O)n1nc(-c2cccnc2)nc1NCc1ccc(F)cc1	99.8*	nt	-9.8	3.1	0.6	i
O=C(c1cc(-c2cccs2)nc2ccccc12)N1CCN(c2ccccc2O)CC1	nt	8.2	-6.1	1.4	6.3	i
Cc1cc(=O)oc2cc(NC(=O)CC3(CC(=O)O)CCCC3)ccc12	-4.0	52.4*	-64.1	-0.2	-1.3	i
C=CCOC(=O)/C(=C/c1cccc2ccccc12)NC(=O)c1ccccc1	-5.2	-0.2	-24.4	6.8	3.1	i
C/C(=N/NC(=O)c1cc(-c2ccc(Cl)s2)[nH]n1)c1ccco1	8.6	-0.6	-16.8	2.9	11.5	i
Clc1ccc2oc(-c3ccccc3)cc(=NCCCN3CCOCC3)c2c1	51.9*	33.5	12.5	9.6	17.3	i
CC1(C)CC(=O)C(C=Nc2cccnc2/N=C/C2=C(O)CC(C)(C)CC2=O)=C(O)C1	7.2	-11.1	54.7*	0.3	10.4	i
CC(CC(=O)O)CC(=O)Nc1cc(C(F)(F)F)cc(C(F)(F)F)c1 (centres undefined)	4.0	49.9*	1.1	23.1	24.6	i
